According to ChEMBL document CHEMBL3102844, “Synthesis and evaluation of Strychnos alkaloids as MDR reversal agents for cancer cell eradication” (Bioorg Med Chem, 2014):
Active and inactive are the calls of the source. The calls are words filed in the database; no cut-off is given here.

Columns and labels:
[1] = target: T1, ATP-dependent translocase ABCB1 (Homo sapiens, UniProt P08183); test: Inhibition of human MDR1 overexpressed in human KB cells assessed as potentiation of vincristine-induced cytotoxicity at 3 uM incubated for 1 hr prior to vincristine challenge measured after 4 days by MTT assay relative to verapamil; type: cell-based; settings: 96 h
[2] = target: T1, ATP-dependent translocase ABCB1; test: Inhibition of human MDR1 overexpressed in human KB cells assessed as potentiation of vincristine-induced cytotoxicity at 1 uM incubated for 1 hr prior to vincristine challenge measured after 4 days by MTT assay relative to verapamil; type: cell-based; settings: 96 h
[3] = target: T1, ATP-dependent translocase ABCB1; test: Inhibition of p-glycoprotein (unknown origin) overexpressed in human KBV20C cells assessed as potentiation of vincristine-induced cytotoxicity at 3 uM incubated for 1 hr prior to vincristine challenge measured after 4 days by MTT assay; type: cell-based; settings: 96 h
[4] = target: T1, ATP-dependent translocase ABCB1; test: Inhibition of p-glycoprotein (unknown origin) overexpressed in human KBV20C cells assessed as potentiation of vincristine-induced cytotoxicity at 1 uM incubated for 1 hr prior to vincristine challenge measured after 4 days by MTT assay; type: cell-based; settings: 96 h
KBV20C = test: (§1) Cytotoxicity against human KBV20C cells overexpressing pgp assessed as reduction in cell viability after 4 days by MTT assay; type: functional, cell-based
Method in brief: (§2)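 KB-MDR (1000 cells/well) or KB-V20C (2000 cells/well) Pgp-overexpressing KB lines in RPMI1640 with 10% FBS; cultured 4 days with serial concentrations of test compound. Viability read by MTT endpoint absorbance. IC50 obtained by fitting a sigmoid Emax model to viability versus concentration; duplicates from three independent experiments.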

KB = test: Cytotoxicity against human KB cells overexpressing human MDR1 assessed as reduction in cell viability after 4 days by MTT assay; type: functional, cell-based; method in brief: as §2
Homo sapiens [5] = species on record: Homo sapiens; test: Induction of human recombinant p-glycoprotein ATPase activity using ATP as substrate at 0.3 to 1 mM after 40 mins by luciferase-mediated Pgp-Glo assay
Method in brief: (§3)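 Reaction started with ATP (5 mM final), 40 min at 37 °C, stopped with ATP detection reagent; residual ATP read by luciferase luminescence. Luminescence difference gives effect on ATPase activity. Triplicates in two independent experiments.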

[6] = Binding affinity to p-glycoprotein (unknown origin) by intrinsic tryptophan fluorescence quenching assay; parameters: species or system Homo sapiens
[7] = target: T1, ATP-dependent translocase ABCB1; test: Inhibition of human MDR1 overexpressed in human KB cells assessed as potentiation of doxorubicin-induced cytotoxicity at 1 uM incubated for 1 hr prior to […] measured after 4 days by MTT assay relative to verapamil; type: cell-based; settings: 96 h
[8] = target: T1, ATP-dependent translocase ABCB1; test: Inhibition of human MDR1 overexpressed in human KB cells assessed as potentiation of vincristine-induced cytotoxicity at 0.28 uM incubated for 1 hr prior to vincristine challenge measured after 4 days by MTT assay relative to verapamil; type: cell-based; settings: 96 h
[9] = target: T1, ATP-dependent translocase ABCB1; test: Inhibition of human MDR1 overexpressed in human KB cells assessed as potentiation of vincristine-induced cytotoxicity at 0.14 uM incubated for 1 hr prior to vincristine challenge measured after 4 days by MTT assay relative to verapamil; type: cell-based; settings: 96 h
[10] = target: T1, ATP-dependent translocase ABCB1; test: Inhibition of human MDR1 overexpressed in human KB cells assessed as potentiation of vincristine-induced cytotoxicity at 0.07 uM incubated for 1 hr prior to vincristine challenge measured after 4 days by MTT assay relative to verapamil; type: cell-based; settings: 96 h
[11] = target: T1, ATP-dependent translocase ABCB1; test: Inhibition of p-glycoprotein (unknown origin) overexpressed in human KBV20C cells assessed as potentiation of vincristine-induced cytotoxicity at 0.28 uM incubated for 1 hr prior to vincristine challenge measured after 4 days by MTT assay; type: cell-based; settings: 96 h
Method in brief: (§4)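 Pgp-overexpressing KB-MDR or KB-V20C cells, 1000–2000 cells/well in RPMI1640 with 10% FBS, pretreated 1 h with modulator at final 0.07–3.0 µM, then exposed to serial dilutions of vincristine or doxorubicin for four days. […] Viability read by MTT. Cytotoxic-drug IC50 obtained by sigmoid Emax fit; duplicates, three independent experiments.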

[12] = target: T1, ATP-dependent translocase ABCB1; test: Inhibition of p-glycoprotein (unknown origin) overexpressed in human KBV20C cells assessed as potentiation of vincristine-induced cytotoxicity at 0.14 uM incubated for 1 hr prior to vincristine challenge measured after 4 days by MTT assay; type: cell-based; settings: 96 h; method in brief: as §4
[13] = target: T1, ATP-dependent translocase ABCB1; test: Inhibition of p-glycoprotein (unknown origin) overexpressed in human KBV20C cells assessed as potentiation of vincristine-induced cytotoxicity at 0.07 uM incubated for 1 hr prior to vincristine challenge measured after 4 days by MTT assay; type: cell-based; settings: 96 h; method in brief: as §4
[14] = as §1; type: functional, cell-based; settings: 96 h; method in brief: as §2
Homo sapiens [15] = species on record: Homo sapiens; test: Inhibition of human recombinant p-glycoprotein ATPase activity using ATP as substrate at 0.3 to 1 mM after 40 mins by luciferase-mediated Pgp-Glo assay; method in brief: as §3

T1 sequence (P08183 whole entry): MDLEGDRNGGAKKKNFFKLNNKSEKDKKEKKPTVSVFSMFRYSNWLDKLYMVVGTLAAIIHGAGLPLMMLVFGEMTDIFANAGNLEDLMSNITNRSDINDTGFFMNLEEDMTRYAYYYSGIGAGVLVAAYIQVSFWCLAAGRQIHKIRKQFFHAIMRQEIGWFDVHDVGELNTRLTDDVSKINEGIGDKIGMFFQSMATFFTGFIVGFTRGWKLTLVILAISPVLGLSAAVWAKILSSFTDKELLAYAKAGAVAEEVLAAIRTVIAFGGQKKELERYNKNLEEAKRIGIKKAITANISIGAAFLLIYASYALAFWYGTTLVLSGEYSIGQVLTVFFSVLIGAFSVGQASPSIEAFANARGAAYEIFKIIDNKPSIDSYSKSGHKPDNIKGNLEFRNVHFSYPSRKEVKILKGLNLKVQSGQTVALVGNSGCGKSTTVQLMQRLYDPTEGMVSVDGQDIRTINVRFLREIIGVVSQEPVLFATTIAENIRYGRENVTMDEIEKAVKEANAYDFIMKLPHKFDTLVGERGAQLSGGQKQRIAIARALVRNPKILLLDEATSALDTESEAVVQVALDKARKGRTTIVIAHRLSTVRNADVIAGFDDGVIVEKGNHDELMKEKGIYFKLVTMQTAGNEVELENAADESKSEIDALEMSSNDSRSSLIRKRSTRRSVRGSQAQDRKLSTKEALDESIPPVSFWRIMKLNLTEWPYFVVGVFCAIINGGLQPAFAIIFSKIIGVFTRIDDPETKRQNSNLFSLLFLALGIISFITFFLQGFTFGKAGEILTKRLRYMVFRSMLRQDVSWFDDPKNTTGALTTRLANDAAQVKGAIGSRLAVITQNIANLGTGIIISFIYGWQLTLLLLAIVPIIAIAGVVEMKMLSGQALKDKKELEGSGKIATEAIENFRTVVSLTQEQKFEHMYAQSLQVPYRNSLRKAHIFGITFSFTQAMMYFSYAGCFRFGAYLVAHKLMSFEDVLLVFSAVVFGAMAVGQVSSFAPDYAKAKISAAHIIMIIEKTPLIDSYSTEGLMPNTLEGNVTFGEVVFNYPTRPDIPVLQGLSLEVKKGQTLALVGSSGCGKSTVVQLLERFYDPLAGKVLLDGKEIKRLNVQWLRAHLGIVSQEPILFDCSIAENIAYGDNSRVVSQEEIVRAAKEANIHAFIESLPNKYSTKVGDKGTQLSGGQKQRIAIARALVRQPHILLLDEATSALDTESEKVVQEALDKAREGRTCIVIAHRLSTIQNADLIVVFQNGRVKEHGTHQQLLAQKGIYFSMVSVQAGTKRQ

Row | Structure (SMILES) | Kd [6] [µM] | fold change (FC) [1] | fold change (FC) [2] | fold change (FC) [3] | fold change (FC) [4] | Activity (KBV20C) | Activity (KB) | Activity (Homo sapiens [5]) | fold change (FC) [7] | fold change (FC) [8] | fold change (FC) [9] | fold change (FC) [10] | fold change (FC) [11] | fold change (FC) [12] | fold change (FC) [13] | IC50 [14] [µM] | inhibition (Homo sapiens [15])
1 | C/C=C1\CN2CC[C@]34C(=C(C=O)[C@H]1C[C@H]23)Nc1ccccc14 | 81 | 2.1 | 2.1 | 0.3 | 0.2 | Dose-dependent effect | Dose-dependent effect | Active | – | – | – | – | – | – | – | – | –
2 | CC[C@@H]1CN2CC[C@]34c5ccccc5-n5c3c(cc(C(=O)OC)c5=O)[C@H]1C[C@H]24 [LEUCONICINE B] | 13.8 | 6.8 | 3.8 | 0.3 | 0.2 | Dose-dependent effect | Dose-dependent effect | Active | – | – | – | – | – | – | – | – | –
3 | C/C=C1\CN2CC[C@]34C(=C(C(=O)OC)[C@H]1C[C@H]23)Nc1ccccc14 | 99 | 3.8 | 2.5 | 0.4 | 0.2 | Dose-dependent effect | Dose-dependent effect | Active | – | – | – | – | – | – | – | – | –
4 | CC[C@@H]1CN2CC[C@]34c5ccccc5-n5c3c(cc(C(N)=O)c5=O)[C@H]1C[C@H]24 [LEUCONICINE A] | 14.1 | 5 | 3.8 | 0.6 | 0.3 | Dose-dependent effect | Dose-dependent effect | – | – | – | – | – | – | – | – | – | –
5 | CC[C@@H]1CN2CC[C@]34C(=C(C(=O)OC)[C@H]1C[C@H]23)Nc1ccccc14 | 92 | 3.8 | 2.5 | 0.2 | 0.1 | Dose-dependent effect | Dose-dependent effect | – | – | – | – | – | – | – | – | – | Active

More lines, main results first:

Row | Kd [6] [µM] | Structure (SMILES) | fold change (FC) [1] | fold change (FC) [2] | fold change (FC) [3] | fold change (FC) [4] | Activity (KBV20C) | Activity (KB) | Activity (Homo sapiens [5]) | fold change (FC) [7] | fold change (FC) [8] | fold change (FC) [9] | fold change (FC) [10] | fold change (FC) [11] | fold change (FC) [12] | fold change (FC) [13] | IC50 [14] [µM] | inhibition (Homo sapiens [15])
6 | 4.42 | CC[C@@H]1CN2CC[C@]34c5ccccc5-n5c3c(cc(C(=O)NCc3cc(OC)c(OC)c(OC)c3)c5=O)[C@H]1C[C@H]24 | – | 93.8 | – | – | Dose-dependent effect | Dose-dependent effect | – | 20 | 3.8 | 2.5 | 2.1 | 1.5 | 1 | 0.6 | 0.38 | Active
7 | 16.1 | C/C=C1\CN2CC[C@]34c5ccccc5-n5c3c(cc(C(=O)OC)c5=O)[C@H]1C[C@H]24 | 3.8 | 2.1 | 0.3 | 0.2 | Dose-dependent effect | Dose-dependent effect | Active | – | – | – | – | – | – | – | – | –
